# Reference: ChEMBL document CHEMBL3407339, “A novel series of thiazolyl-pyrazoline derivatives: synthesis and evaluation of antifungal activity, cytotoxicity and genotoxicity” (Eur J Med Chem, 2015)
# Legend:
# [Candida] zeylanoides = Antifungal activity against Candida zeylanoides NRLL Y 1774 after 48 hrs by broth microdilution assay; format: functional; conditions: Dujonia zeylanoides, NRLL Y 1774, 48 h
# How it was run: (§1)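 Broth microdilution of DMSO stocks serially diluted in sterile water (4 to 0.0039 mg/mL). Yeasts grown on SDA at 37 °C for 24 h, suspended in double-strength PDB at 10⁵ spores/mL. Incubated at 37 °C for 48 h, then sprayed with 0.5% aqueous TTC. MIC = lowest concentration inhibiting visible growth. Ketoconazole reference.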
# Fusarium solani = test: Antifungal activity against Fusarium solani NRRL 13414 after 72 hrs by broth microdilution assay; format: functional; conditions: NRRL 13414, 72 h
# How it was run: (§2)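 Compounds dissolved in DMSO, diluted in sterile distilled water from 4 to 0.0039 mg/mL. Molds grown on PDA at 25 °C for 5 days, suspended in double-strength PDB at 10⁵ spores/mL. Incubated at 25 °C for 72 h; mycelial growth read under stereo microscope. MIC = lowest concentration inhibiting visible growth. Ketoconazole reference.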
# Aspergillus parasiticus = test: Antifungal activity against Aspergillus parasiticus NRRL 465 after 72 hrs by broth microdilution assay; format: functional; conditions: NRRL 465, 72 h; how it was run: as §2
# Aspergillus flavus = test: Antifungal activity against Aspergillus flavus NRRL 980 after 72 hrs by broth microdilution assay; format: functional; conditions: NRRL 980, 72 h; how it was run: as §2
# Candida parapsilosis = test: Antifungal activity against Candida parapsilosis NRLL Y 12696 after 48 hrs by broth microdilution assay; format: functional; conditions: Lodderomyces parapsilosis, NRLL Y 12696, 48 h; how it was run: as §1
# Candida albicans = test: Antifungal activity against Candida albicans ATCC 90028 after 48 hrs by broth microdilution assay; format: functional; conditions: ATCC 90028, 48 h; how it was run: as §1
# A549 = test: Antiproliferative activity against human A549 cells after 24 hrs by XTT assay; format: functional, cell-based; conditions: A549, 24 h
# How it was run: (§3)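 A549 cells in RPMI and NIH/3T3 cells in DMEM, each with fetal calf serum, antibiotics and 7.5% NaHCO₃, at 37 °C, 5% CO₂. Seeded at 20,000 cells/well, 24 h, then compounds added in medium at 500–3.9 doses (final DMSO <0.1%) for 24 h. XTT read after 3 h at 480 nm (ref 680 nm). IC₅₀ by non-linear regression; triplicates; cisplatin control.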
# Nakaseomyces glabratus = test: Antifungal activity against Candida glabrata clinical isolate after 48 hrs by broth microdilution assay; format: functional; how it was run: as §1
# Aspergillus niger = test: Antifungal activity against Aspergillus niger ATCC 1094 after 72 hrs by broth microdilution assay; format: functional; conditions: ATCC 1094, 72 h; how it was run: as §2
# Pichia kudriavzevii = test: Antifungal activity against Candida krusei NRLL Y 7179 after 48 hrs by broth microdilution assay; format: functional; conditions: NRLL Y 7179, 48 h; how it was run: as §1
# Candida tropicalis = test: Antifungal activity against Candida tropicalis NRLL Y 12968 after 48 hrs by broth microdilution assay; format: functional; conditions: NRLL Y 12968, 48 h; how it was run: as §1
# [1] = Cytotoxicity against mouse NIH/3T3 cells after 24 hrs by XTT assay; format: cell-based; conditions: NIH3T3, 24 h; how it was run: as §3
MIC ([Candida] zeylanoides),MIC (Fusarium solani),MIC (Aspergillus parasiticus),MIC (Aspergillus flavus),MIC (Candida parapsilosis),MIC (Candida albicans),IC50 (A549),MIC (Nakaseomyces glabratus),MIC (Aspergillus niger),MIC (Pichia kudriavzevii),MIC (Candida tropicalis),Structure (SMILES),IC50 [1]
250 µg/mL,250 µg/mL,250 µg/mL,125 µg/mL,250 µg/mL,250 µg/mL,> 500 µg/mL,250 µg/mL,250 µg/mL,250 µg/mL,250 µg/mL,Fc1ccc(-c2csc(N3N=C(c4ccc(Cl)s4)CC3c3ccc(F)cc3)n2)cc1 (configuration not stated),> 500 µg/mL
250 µg/mL,250 µg/mL,250 µg/mL,250 µg/mL,250 µg/mL,250 µg/mL,> 500 µg/mL,125 µg/mL,250 µg/mL,250 µg/mL,250 µg/mL,O=[N+]([O-])c1ccc(-c2csc(N3N=C(c4ccc(Cl)s4)CC3c3ccc(F)cc3)n2)cc1 (configuration not stated),> 500 µg/mL
250 µg/mL,250 µg/mL,250 µg/mL,250 µg/mL,250 µg/mL,250 µg/mL,> 500 µg/mL,125 µg/mL,250 µg/mL,250 µg/mL,250 µg/mL,N#Cc1ccc(-c2csc(N3N=C(c4ccc(Cl)s4)CC3c3ccc(F)cc3)n2)cc1 (configuration not stated),> 500 µg/mL
250 µg/mL,250 µg/mL,250 µg/mL,250 µg/mL,250 µg/mL,250 µg/mL,> 500 µg/mL,250 µg/mL,250 µg/mL,250 µg/mL,250 µg/mL,CS(=O)(=O)c1ccc(-c2csc(N3N=C(c4ccc(Cl)s4)CC3c3ccc(F)cc3)n2)cc1 (configuration not stated),> 500 µg/mL
250 µg/mL,250 µg/mL,250 µg/mL,250 µg/mL,250 µg/mL,250 µg/mL,> 500 µg/mL,125 µg/mL,250 µg/mL,250 µg/mL,250 µg/mL,Cc1ccc(-c2csc(N3N=C(c4ccc(Cl)s4)CC3c3ccc(F)cc3)n2)cc1 (configuration not stated),> 500 µg/mL
250 µg/mL,250 µg/mL,250 µg/mL,250 µg/mL,250 µg/mL,250 µg/mL,> 500 µg/mL,125 µg/mL,250 µg/mL,250 µg/mL,250 µg/mL,COc1ccc(-c2csc(N3N=C(c4ccc(Cl)s4)CC3c3ccc(F)cc3)n2)cc1 (configuration not stated),103 µg/mL
250 µg/mL,250 µg/mL,250 µg/mL,250 µg/mL,250 µg/mL,250 µg/mL,> 500 µg/mL,125 µg/mL,250 µg/mL,250 µg/mL,250 µg/mL,Fc1ccc(C2CC(c3ccc(Cl)s3)=NN2c2nc(-c3ccc4c(c3)OCO4)cs2)cc1 (configuration not stated),73.8 µg/mL
500 µg/mL,250 µg/mL,250 µg/mL,250 µg/mL,500 µg/mL,500 µg/mL,> 500 µg/mL,125 µg/mL,250 µg/mL,500 µg/mL,500 µg/mL,Cc1ccc(C2=NN(c3nc(-c4ccccc4)cs3)C(c3ccc(F)cc3)C2)s1 (configuration not stated),> 500 µg/mL
250 µg/mL,250 µg/mL,250 µg/mL,250 µg/mL,250 µg/mL,250 µg/mL,125 µg/mL,125 µg/mL,250 µg/mL,250 µg/mL,250 µg/mL,Cc1ccc(C2=NN(c3nc(-c4ccc(F)cc4)cs3)C(c3ccc(F)cc3)C2)s1 (configuration not stated),> 500 µg/mL
250 µg/mL,250 µg/mL,250 µg/mL,250 µg/mL,250 µg/mL,250 µg/mL,> 500 µg/mL,125 µg/mL,250 µg/mL,250 µg/mL,250 µg/mL,Cc1ccc(C2=NN(c3nc(-c4ccc(Cl)cc4)cs3)C(c3ccc(F)cc3)C2)s1 (configuration not stated),> 500 µg/mL
250 µg/mL,250 µg/mL,250 µg/mL,250 µg/mL,250 µg/mL,250 µg/mL,> 500 µg/mL,125 µg/mL,250 µg/mL,250 µg/mL,250 µg/mL,Cc1ccc(C2=NN(c3nc(-c4ccc(Br)cc4)cs3)C(c3ccc(F)cc3)C2)s1 (configuration not stated),> 500 µg/mL
250 µg/mL,250 µg/mL,250 µg/mL,250 µg/mL,250 µg/mL,250 µg/mL,16.7 µg/mL,125 µg/mL,250 µg/mL,250 µg/mL,250 µg/mL,Cc1ccc(C2=NN(c3nc(-c4ccc([N+](=O)[O-])cc4)cs3)C(c3ccc(F)cc3)C2)s1 (configuration not stated),15.6 µg/mL
500 µg/mL,250 µg/mL,250 µg/mL,250 µg/mL,500 µg/mL,500 µg/mL,> 500 µg/mL,250 µg/mL,250 µg/mL,500 µg/mL,500 µg/mL,Cc1ccc(-c2csc(N3N=C(c4ccc(C)s4)CC3c3ccc(F)cc3)n2)cc1 (configuration not stated),> 500 µg/mL
500 µg/mL,250 µg/mL,250 µg/mL,250 µg/mL,500 µg/mL,500 µg/mL,184 µg/mL,250 µg/mL,250 µg/mL,500 µg/mL,500 µg/mL,COc1ccc(-c2csc(N3N=C(c4ccc(C)s4)CC3c3ccc(F)cc3)n2)cc1 (configuration not stated),146 µg/mL
250 µg/mL,250 µg/mL,250 µg/mL,250 µg/mL,250 µg/mL,250 µg/mL,173 µg/mL,250 µg/mL,250 µg/mL,250 µg/mL,250 µg/mL,Cc1ccc(C2=NN(c3nc(-c4ccc5c(c4)OCO5)cs3)C(c3ccc(F)cc3)C2)s1 (configuration not stated),125 µg/mL
250 µg/mL,250 µg/mL,250 µg/mL,250 µg/mL,250 µg/mL,250 µg/mL,> 500 µg/mL,250 µg/mL,250 µg/mL,250 µg/mL,250 µg/mL,Cc1ccc(C2=NN(c3nc(-c4ccc(C(F)(F)F)cc4)cs3)C(c3ccc(F)cc3)C2)s1 (configuration not stated),> 500 µg/mL

Structure (SMILES),MIC ([Candida] zeylanoides),MIC (Fusarium solani),MIC (Aspergillus parasiticus),MIC (Aspergillus flavus),MIC (Candida parapsilosis),MIC (Candida albicans),IC50 (A549),MIC (Nakaseomyces glabratus),MIC (Aspergillus niger),MIC (Pichia kudriavzevii),MIC (Candida tropicalis),IC50 [1]
CC(=O)N1CCN(c2ccc(OCC3COC(Cn4ccnc4)(c4ccc(Cl)cc4Cl)O3)cc2)CC1 (configuration not stated) [KETOCONAZOLE],250 µg/mL,62.5 µg/mL,7.81 µg/mL,15.6 µg/mL,15.6 µg/mL,62.5 µg/mL,–,62.5 µg/mL,31.2 µg/mL,125 µg/mL,125 µg/mL,–
